This note sets out measurements from ChEMBL document CHEMBL4402581, “Monohydrazone Based G-Quadruplex Selective Ligands Induce DNA Damage and Genome Instability in Human Cancer Cells” (J Med Chem, 2020).

SMILES strings stand for the structures. Activity calls are given as the source filed them. The calls are words filed in the database; no cut-off is given here.

In assay [1] the test system is Quadruplex DNA. Kind of assay: Effect on human Tel23 G4 quadruplex DNA architecture at 10 mol.equiv by circular dichroism spectral analysis. The format is nucleic-acid assay. In a few lines: (§1)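 CD spectra of 15 μM G4s or 30 μM hairpin in 20 mM K phosphate pH 7.0 with 5 mM KCl, after annealing. Recorded at 20 °C over 230–360 nm, three scans averaged, buffer baseline subtracted. Ligand was added at 10 mol equiv to the folded DNA from a 10 mM DMSO stock.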
(In general: Circular dichroism is the unequal absorption of left and right circularly polarised light.)

For assay [2], the system named is Quadruplex DNA. The assay is described as follows: Stabilization of G4 quadruplex DNA in human U2OS cells assessed as increase in number of G4 foci at 2 uM incubated for 24 hrs by immunofluorescence microscopy. The format is cell-based.
In assay [3] the test system is Quadruplex DNA. Kind of assay: Effect on c-Kit2 G4 quadruplex DNA architecture at 10 mol.equiv by circular dichroism spectral analysis. In kind it is nucleic-acid assay. The method in brief:
as §1

Assay [4] concerns Quadruplex DNA. Kind of assay: Binding affinity at FAM/TAMRA-tagged c-Kit2 G4 quadruplex DNA assessed as melting temperature at 2 uM in presence of 50 fold excess duplex DNA by FRET melting assay (reference value: 69.7 +/- 0.3 degreeC). The format is nucleic-acid assay. The method in brief:
(§2)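 Dual FAM/TAMRA-labelled oligos (0.2 μM) in 20 mM K phosphate pH 7.0 with 5 mM KCl, annealed 90 °C 5 min, slow-cooled overnight, held 4 °C 24 h. The Tel21 parallel form was annealed at high DNA concentration. Ligand 2 μM. Unlabelled ds12 duplex competitor at 0, 5 or 10 μM final. Tm was read from FRET melting curves.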

Assay [5] has as its system U2OS. Kind of assay: Induction of DNA:RNA hybrid formation in human U2OS cells assessed as increase in R loop formation at 10 uM incubated for 60 mins by S9.6 immunofluorescence microscopy. In kind it is functional, cell-based. In a few lines: (§3)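 U2OS cells were treated at 10 μM for 5–60 min, 24 h after seeding, then fixed in cold methanol and permeabilized with acetone. Stained with S9.6 antibody and anti-nucleolin. The nucleolar signal was subtracted from total nuclear S9.6 fluorescence, and values were normalized to the untreated mean; two biological replicates.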

For assay [6], the system named is Quadruplex DNA. The assay is described as follows: Binding affinity at FAM/TAMRA-tagged c-Kit2 G4 quadruplex DNA assessed as melting temperature at 2 uM by FRET melting assay (reference value: 69.7 +/- 0.3 degreeC). In kind it is nucleic-acid assay. The method in brief: as §2
Assay [7] concerns Quadruplex DNA. Kind of assay: Stabilization of G4 quadruplex DNA in human U2OS cells assessed as TRF2 foci per cell at 2 uM incubated for 24 hrs by immunofluorescence microscopy (reference value: 15.8 +/- 2.6%). In kind it is cell-based.
In assay [8] the test system is HeLa. The assay is described as follows: Cytotoxicity against human HeLa cells assessed as reduction in cell viability incubated for 24 hrs followed by 48 hrs of recovery in drug free medium by MTT assay. In kind it is functional, cell-based. In a few lines:
(§4)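 Cells grown in DMEM with 10% FBS and 1% glutamine at 37 °C, 5% CO2, and seeded 25 × 10^4 per well. Treatment began 24 h after seeding and lasted 1 or 24 h, followed by 48 h in drug-free medium. MTT was added for 1 h at 37 °C, then DMSO solubilization and absorbance at 595 nm. IC50 came from linear regression; two independent experiments, each in triplicate.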
(In general: Tetrazolium dyes change colour on reduction, which living cells bring about.)

The subject of assay [9] is U2OS. The assay is described as follows: Induction of genome instability in human U2OS cells assessed as fold increase in micronuclei formation per 100 cells at 10 uM incubated for 24 hrs by immunofluorescence microscopy relative to control. The format is functional. In a few lines:
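U2OS cells were treated for 24 h, fixed in 4% paraformaldehyde, permeabilized with 0.5% Triton X-100, and stained with DAPI. Micronuclei were counted per 100 cells.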

Assay [10] has as its system Quadruplex DNA. The assay is described as follows: Binding affinity at FAM/TAMRA-tagged parallel Tel21 G4 quadruplex DNA assessed as melting temperature at 2 uM by FRET melting assay (reference value: 55.4 +/- 0.2 degreeC). In kind it is nucleic-acid assay. In a few lines:
as §2

For assay [11], the system named is Quadruplex DNA. Kind of assay: Stabilization of parallel Tel23 G4 quadruplex DNA assessed as change in melting temperature at 10 mol.equiv by circular dichroism melting assay. The format is nucleic-acid assay. The method in brief:
(§5)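 CD melting from 20 to 100 °C at 1 °C/min, monitored at 264 nm (c-Kit1, c-Kit2, c-Myc, Tel23-p), 287 nm (Tel23-h) or 280 nm (hairpin). Ligand was at 10 mol equiv with folded DNA (15 μM G4, 30 μM hairpin). ΔTm is Tm with ligand minus Tm without, from curve fits, averaged over triplicates.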

For assay [12], the system named is Quadruplex DNA. Kind of assay: Binding affinity at FAM/TAMRA-tagged parallel Tel21 G4 quadruplex DNA assessed as melting temperature at 2 uM in presence of 25 fold excess duplex DNA by FRET melting assay (reference value: 55.4 +/- 0.2 degreeC). In kind it is nucleic-acid assay. In a few lines:
as §2

Assay [13] relates to U2OS. The assay is described as follows: Induction of DNA:RNA hybrid formation in human U2OS cells assessed as increase in R loop formation at 10 uM incubated for 30 mins by S9.6 immunofluorescence microscopy. The format is functional, cell-based. The method in brief: as §3
For assay [14], the system named is Quadruplex DNA. Kind of assay: Binding affinity at FAM/TAMRA-tagged c-Kit2 G4 quadruplex DNA assessed as melting temperature at 2 uM in presence of 25 fold excess duplex DNA by FRET melting assay (reference value: 69.7 +/- 0.3 degreeC). The format is nucleic-acid assay. The method in brief: as §2
The test system of assay [15] is Quadruplex DNA. The assay is described as follows: Displacement of Thiazole orange from parallel Tel23 G4 quadruplex DNA incubated for 3 mins by spectrofluorimetry relative to control. In kind it is nucleic-acid assay. In a few lines:
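Pre-folded DNA (0.25 μM) in K phosphate/KCl buffer was mixed with thiazole orange: 0.50 μM for G4s, 0.75 μM for duplex. Ligand was added stepwise from 0.5 to 10 equiv, with 3 min equilibration at 20 °C after each addition. Excitation 495 nm; emission read at 543 nm. Displacement % = 100 − (F/F0 × 100). DC50 is the concentration giving 50% displacement.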

For assay [16], the system named is Quadruplex DNA. The assay is described as follows: Binding affinity at FAM/TAMRA-tagged parallel Tel21 G4 quadruplex DNA assessed as melting temperature at 2 uM in presence of 50 fold excess duplex DNA by FRET melting assay (reference value: 55.4 +/- 0.2 degreeC). The format is nucleic-acid assay. The method in brief: as §2
For assay [17], the system named is U2OS. Kind of assay: Induction of DNA damage in human U2OS cells assessed as increase in phosphorylated 53BPI foci colocalization with gammaH2AX foci at 10 uM incubated for 4 hrs by immunofluorescence microscopy. The format is functional, cell-based. In a few lines:
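U2OS cells were treated with 10 μM for 4 h, pre-extracted 3 min with CSK buffer containing 0.5% Triton X-100, and fixed in 2% paraformaldehyde. Co-stained 1 h for 53BP1 and γH2AX, with DAPI counterstain. Foci were counted per nucleus and normalized to the untreated mean, across three biological replicates.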

Assay [18] is described as follows: Effect on hairpin-duplex DNA architecture at 10 mol.equiv by circular dichroism spectral analysis. The method in brief:
as §1

The subject of assay [19] is HeLa. The assay is described as follows: Cytotoxicity against human HeLa cells assessed as reduction in cell viability incubated for 1 hr followed by 48 hrs of recovery in drug free medium by MTT assay. The format is functional, cell-based. In a few lines:
as §4

Assay [20] concerns Quadruplex DNA. The assay is described as follows: Stabilization of G4 quadruplex DNA in human U2OS cells assessed as change in size of BG4 foci at 2 uM incubated for 24 hrs by immunofluorescence microscopy. The format is cell-based.
Assay [21] relates to Quadruplex DNA. The assay is described as follows: Stabilization of c-Myc G4 quadruplex DNA assessed as change in melting temperature at 10 mol.equiv by circular dichroism melting assay. The format is nucleic-acid assay. In a few lines: as §5
The subject of assay [22] is U2OS. Kind of assay: Cytotoxicity against human U2OS cells assessed as reduction in cell viability incubated for 24 hrs followed by 48 hrs of recovery in drug-free medium by MTT assay. The format is functional, cell-based. The method in brief:
as §4

The subject of assay [23] is Quadruplex DNA. The assay is described as follows: Stabilization of c-Kit1 G4 quadruplex DNA assessed as change in melting temperature at 10 mol.equiv by circular dichroism melting assay. The format is nucleic-acid assay. The method in brief:
as §5

One may read the IC50 as the concentration needed to halve the response being measured. The inhibition is how much of the control response was suppressed. Lower therefore signals a weak effect. As to `CC(C)(C)c1cc(/C=N/NC(=N)N)c(O)c(/C=C2/C(=O)Nc3c2ccc2ccccc32)c1.Cl`, the result (with Quadruplex DNA [1]; in the assay on Quadruplex DNA [3]; in assay [18]; in the assay on Quadruplex DNA [20]) was inactive. In addition, the outcome with Quadruplex DNA [2], in the assay with U2OS [5], with Quadruplex DNA [11], in the assay with U2OS [13], in the assay with U2OS [17] and with Quadruplex DNA [21] was Active. Moreover, the result in the assay on Quadruplex DNA [23] was Active. Further, the Tm with Quadruplex DNA [4] amounted to 76.5 °C; with Quadruplex DNA [6] it was 77.9 °C; in the assay on Quadruplex DNA [10], 68.6 °C; with Quadruplex DNA [12] it was 67.7 °C; in the assay on Quadruplex DNA [14], 76.4 °C; in the assay on Quadruplex DNA [16], 68.1 °C. Further, the Activity in the assay on Quadruplex DNA [7] turned out to be 15%. Further, the 50% inhibitory concentration (IC50) turned out to be 750 nM with HeLa [8], 3940 nM in the assay on HeLa [19] and 2060 nM with U2OS [22]. The “fold change (FC)” value in the assay with U2OS [9] was 3. The molecule also showed an inhibition with Quadruplex DNA [15] of 80%.
